# In ChEMBL document CHEMBL1759851, “Facile synthesis and stereochemical investigation of Mannich base derivatives: evaluation of antioxidant property and antituberculostic potency” (2011):
# Tests used:
# Assay type in all cases: functional
# [1] = test system: Radical scavenging activity; test: Antioxidant activity assessed as DPPH radical scavenging activity at 100 ug/mL after 30 mins
# In short: (§1)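 Oxime ethers tested by DPPH radical scavenging (Blois method, slightly modified). Sample and DPPH solution mixed gently and left at room temperature for 30 min. Optical density read at 530 nm on a microplate reader. Scavenging reported as % inhibition at each test concentration.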
# [2] = test system: Mycobacterium tuberculosis; test: Antituberculosis activity against Mycobacterium tuberculosis H37Rv
# In short: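 Zone-of-inhibition assay against M. tuberculosis H37Rv. Zone diameters were scored on an activity index: 0–5 mm, 6–10 mm (+), 11–15 mm (++), 16–20 mm (+++), and a top band (++++) for larger zones.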
# [3] = test system: Radical scavenging activity; test: Antioxidant activity assessed as DPPH radical scavenging activity at 200 ug/mL after 30 mins; in short: as §1
# [4] = test system: Radical scavenging activity; test: Antioxidant activity assessed as DPPH radical scavenging activity at 800 ug/mL after 30 mins; in short: as §1
# [5] = test system: Radical scavenging activity; test: Antioxidant activity assessed as DPPH radical scavenging activity at 400 ug/mL after 30 mins; in short: as §1
# [6] = test system: Radical scavenging activity; test: Antioxidant activity assessed as DPPH radical scavenging activity at 10 ug/mL after 30 mins; in short: as §1
SMILES,inhibition [1],inhibition zone (IZ) [2],inhibition [3],inhibition [4],inhibition [5],inhibition [6]
CO/N=C1\[C@H]2CCC[C@@H]1[C@H](c1ccc(OC)cc1)N[C@@H]2c1ccc(OC)cc1,13.9%,6 mm,–,–,–,–
CO/N=C1\[C@H]2CCC[C@@H]1[C@H](c1ccc(OC(C)=O)c(OC)c1)N[C@@H]2c1ccc(OC(C)=O)c(OC)c1,32.4%,–,52.9%,88.8%,78.3%,–
CO/N=C1\[C@H]2CCC[C@@H]1[C@H](c1ccccc1Cl)N[C@@H]2c1ccccc1Cl,6.47%,6 mm,–,–,–,–
CO/N=C1\[C@H]2CCC[C@@H]1[C@H](c1cccc(OC)c1)N(C)[C@@H]2c1cccc(OC)c1,10.7%,–,13.8%,–,26.8%,–
CCCOc1ccc([C@H]2N[C@@H](c3ccc(OCCC)cc3)[C@H]3CCC[C@@H]2/C3=N\OC)cc1,23.9%,6 mm,38.5%,–,–,–
CO/N=C1\[C@H]2CCC[C@@H]1[C@H](c1ccc(OC)cc1)N(C)[C@@H]2c1ccc(OC)cc1,20.9%,6 mm,41.9%,–,58.8%,–
CO/N=C1\[C@H]2CCC[C@@H]1[C@H](c1ccccc1Cl)N(C)[C@@H]2c1ccccc1Cl,11.4%,11 mm,–,–,–,–
CCOc1ccccc1[C@H]1N[C@@H](c2ccccc2OCC)[C@H]2CCC[C@@H]1/C2=N\OC,10.2%,6 mm,–,–,–,–
CO/N=C1\[C@H]2CCC[C@@H]1[C@H](c1ccc(Cl)cc1)N(C)[C@@H]2c1ccc(Cl)cc1,11.9%,11 mm,–,–,–,–
CO/N=C1\[C@H]2CCC[C@@H]1[C@H](c1ccc(OCc3ccccc3)cc1)N[C@@H]2c1ccc(OCc2ccccc2)cc1,27.9%,<=21 mm,47.8%,–,–,–
CCCCOc1ccc([C@H]2N[C@@H](c3ccc(OCCCC)cc3)[C@H]3CCC[C@@H]2/C3=N\OC)cc1,27.8%,6 mm,43.9%,–,–,–
CO/N=C1\[C@H]2CCC[C@@H]1[C@H](c1ccccc1C)N[C@@H]2c1ccccc1C,9.5%,0 mm,–,–,–,–
CO/N=C1\[C@H]2CCC[C@@H]1[C@H](c1ccc(SC)cc1)N[C@@H]2c1ccc(SC)cc1,17.6%,11 mm,22.5%,–,–,–
CO/N=C1\[C@H]2CCC[C@@H]1[C@H](c1ccc(Br)cc1)N(C)[C@@H]2c1ccc(Br)cc1,12.1%,0 mm,–,–,–,–
CO/N=C1\[C@H]2CCC[C@@H]1[C@H](c1ccccc1F)N[C@@H]2c1ccccc1F,2.33%,11 mm,–,–,–,–
CO/N=C1\[C@H]2CCC[C@@H]1[C@H](c1ccc(Br)cc1)N[C@@H]2c1ccc(Br)cc1,5.72%,0 mm,–,–,–,–
CO/N=C1\[C@H]2CCC[C@@H]1[C@H](c1ccc(C(C)C)cc1)N[C@@H]2c1ccc(C(C)C)cc1,15.3%,6 mm,–,–,–,–
CO/N=C1\[C@H]2CCC[C@@H]1[C@H](c1cccc(Cl)c1)N[C@@H]2c1cccc(Cl)c1,4.77%,0 mm,–,–,–,–
CO/N=C1\[C@H]2CCC[C@@H]1[C@H](c1ccccc1)N(C)[C@@H]2c1ccccc1,10.7%,–,13.8%,–,–,–

SMILES,inhibition [1],inhibition zone (IZ) [2],inhibition [3],inhibition [4],inhibition [5],inhibition [6]
CO/N=C1\[C@H]2CCC[C@@H]1[C@H](c1ccccc1OC)N[C@@H]2c1ccccc1OC,16%,6 mm,20.7%,–,–,–
CCc1ccc([C@H]2N[C@@H](c3ccc(CC)cc3)[C@H]3CCC[C@@H]2/C3=N\OC)cc1,11.9%,0 mm,–,–,–,–
CO/N=C1\[C@H]2CCC[C@@H]1[C@H](c1ccc(F)cc1)N(C)[C@@H]2c1ccc(F)cc1,2.4%,<=21 mm,–,–,–,–
CO/N=C1\[C@H]2CCC[C@@H]1[C@H](c1ccccc1)N[C@@H]2c1ccccc1,10.5%,0 mm,18.7%,–,24.4%,–
CO/N=C1\[C@H]2CCC[C@@H]1[C@H](c1ccc(Cl)cc1)N[C@@H]2c1ccc(Cl)cc1,6.58%,11 mm,–,–,–,–
CCOc1ccc([C@H]2N[C@@H](c3ccc(OCC)cc3)[C@H]3CCC[C@@H]2/C3=N\OC)cc1,23.2%,6 mm,30.8%,–,–,–
CO/N=C1\[C@H]2CCC[C@@H]1[C@H](c1ccc(C)cc1)N[C@@H]2c1ccc(C)cc1,14.5%,0 mm,–,–,–,–
CO/N=C1\[C@H]2CCC[C@@H]1[C@H](c1cccc(OC)c1)N[C@@H]2c1cccc(OC)c1,13.5%,–,–,–,–,–
CO/N=C1\[C@H]2CCC[C@@H]1[C@H](c1ccc(C)cc1)N(C)[C@@H]2c1ccc(C)cc1,19.8%,6 mm,22%,–,–,–
C=CCOc1ccc([C@H]2N[C@@H](c3ccc(OCC=C)cc3)[C@H]3CCC[C@@H]2/C3=N\OC)cc1,21.7%,<=21 mm,25.8%,–,31.8%,–
CO/N=C1\[C@H]2CCC[C@@H]1[C@H](c1ccccc1C)N(C)[C@@H]2c1ccccc1C,15.3%,6 mm,–,–,–,–
CO/N=C1\[C@H]2CCC[C@@H]1[C@H](c1ccccc1Br)N[C@@H]2c1ccccc1Br,5.28%,–,–,–,–,–
CO/N=C1\[C@H]2CCC[C@@H]1[C@H](c1cccc(F)c1)N[C@@H]2c1cccc(F)c1,0.97%,6 mm,–,–,–,–
CO/N=C1\[C@H]2CCC[C@@H]1[C@H](c1ccccc1OC)N(C)[C@@H]2c1ccccc1OC,15.4%,–,24.9%,–,40.2%,–
CO/N=C1\[C@H]2CCC[C@@H]1[C@H](c1cccc(Br)c1)N[C@@H]2c1cccc(Br)c1,4.35%,–,–,–,–,–
O=C1O[C@H]([C@@H](O)CO)C(O)=C1O,–,–,–,–,–,98.5%
NNC(=O)c1ccncc1 [ISONIAZID],–,<=21 mm,–,–,–,–
CO/N=C1\[C@H]2CCC[C@@H]1[C@H](c1ccc(F)cc1)N[C@@H]2c1ccc(F)cc1,3.6%,16 mm,–,–,–,–
